Columns and labels:
Assay type in all cases: functional
[1] = Growth inhibition of human HL-60(TB) cells assessed as cell growth at 10 uM incubated for 48 hrs by sulforhodamine B assay relative to control; conditions: HL-60, 48 h, read-out: Activity
Summary of the method: (§1)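 Single-dose screen in the NCI 60-cell-line panel at one final concentration of 10 µM. Two-day drug exposure with a sulforhodamine B endpoint. Values are growth percent for each cell line.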

T47D = assay: Growth inhibition of human T47D cells incubated for 48 hrs by sulforhodamine B assay
Summary of the method: (§2)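 Tested in the standard NCI 60-cell-line protocol with two-day drug exposure and a sulforhodamine B endpoint. Compounds were first screened at a single final concentration of 10 µM, reported as growth percent. They were then run as five 10-fold dilutions starting from a high concentration of 100 µM to give dose-response curves.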

[2] = Growth inhibition of human IGROV1 cells incubated for 48 hrs by sulforhodamine B assay; conditions: IGROV-1, 48 h
Summary of the method: (§3)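 NCI 60-cell-line panel, standard protocol. Cells exposed to compound for two days, growth read by sulforhodamine B staining. Tested at five 10-fold dilutions, top concentration 100 µM, to give dose-response curves.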

NCI-H322M = assay: Growth inhibition of human NCI-H322M cells assessed as cell growth at 10 uM incubated for 48 hrs by sulforhodamine B assay relative to control; conditions: read-out: Activity
Summary of the method: (§4)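 Run in the standard NCI 60-cell-line screen. Cells were exposed to drug for two days, and the read-out was sulforhodamine B staining. Compound was tested at a single final concentration of 10 µM in every line, and results are reported as growth percent.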

MDA-MB-468 = assay: Growth inhibition of human MDA-MB-468 cells incubated for 48 hrs by sulforhodamine B assay; conditions: MDA-MB-468, 48 h; summary of the method: as §3
[3] = Growth inhibition of human DU145 cells assessed as cell growth at 10 uM incubated for 48 hrs by sulforhodamine B assay relative to control; conditions: DU-145, 48 h, read-out: Activity; summary of the method: as §4
[4] = Growth inhibition of human RPMI8226 cells assessed as cell growth at 10 uM incubated for 48 hrs by sulforhodamine B assay relative to control; conditions: RPMI-8226, 48 h, read-out: Activity; summary of the method: as §4
M14 = assay: Growth inhibition of human M14 cells assessed as cell growth at 10 uM incubated for 48 hrs by sulforhodamine B assay relative to control; conditions: M14, 48 h, read-out: Activity; summary of the method: as §4
[5] = Growth inhibition of human COLO205 cells assessed as cell growth at 10 uM incubated for 48 hrs by sulforhodamine B assay relative to control; conditions: COLO 205, 48 h, read-out: Activity; summary of the method: as §4
[6] = Growth inhibition of human TK10 cells assessed as cell growth at 10 uM incubated for 48 hrs by sulforhodamine B assay relative to control; conditions: TK-10, 48 h, read-out: Activity
Summary of the method: (§5)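 NCI 60-cell line standard protocol, one-dose screen: single final concentration 10 µM, 2-day drug exposure, sulforhodamine B (SRB) endpoint; read-out is growth percent relative to untreated control.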

786-0 [7] = assay: Growth inhibition of human 786-0 cells assessed as cell growth at 10 uM incubated for 48 hrs by sulforhodamine B assay relative to control; conditions: 786-0, 48 h, read-out: Activity; summary of the method: as §4
[8] = Growth inhibition of human Caki1 cells assessed as cell growth at 10 uM incubated for 48 hrs by sulforhodamine B assay relative to control; conditions: CAKI-1, 48 h, read-out: Activity; summary of the method: as §4
SK-MEL-2 = assay: Growth inhibition of human SK-MEL-2 cells assessed as cell growth at 10 uM incubated for 48 hrs by sulforhodamine B assay relative to control; conditions: SK-MEL-2, 48 h, read-out: Activity; summary of the method: as §4
SK-MEL-5 = assay: Growth inhibition of human SK-MEL-5 cells incubated for 48 hrs by sulforhodamine B assay; conditions: SK-MEL-5, 48 h; summary of the method: as §3
SR = assay: Growth inhibition of human SR cells assessed as cell growth at 10 uM incubated for 48 hrs by sulforhodamine B assay relative to control; conditions: read-out: Activity; summary of the method: as §4
786-0 [9] = assay: Growth inhibition of human 786-0 cells incubated for 48 hrs by sulforhodamine B assay; conditions: 786-0, 48 h; summary of the method: as §3
HT-29 = assay: Growth inhibition of human HT-29 cells incubated for 48 hrs by sulforhodamine B assay; conditions: HT-29, 48 h; summary of the method: as §3
[10] = Growth inhibition of human HOP62 cells assessed as cell growth at 10 uM incubated for 48 hrs by sulforhodamine B assay relative to control; conditions: HOP-62, 48 h, read-out: Activity; summary of the method: as §4
[11] = Growth inhibition of human UACC257 cells assessed as cell growth at 10 uM incubated for 48 hrs by sulforhodamine B assay relative to control; conditions: UACC-257, 48 h, read-out: Activity; summary of the method: as §5
[12] = Growth inhibition of human HCC2998 cells incubated for 48 hrs by sulforhodamine B assay; conditions: HCC 2998, 48 h; summary of the method: as §3
[13] = Growth inhibition of human HCT116 cells assessed as cell growth at 10 uM incubated for 48 hrs by sulforhodamine B assay relative to control; conditions: HCT-116, 48 h, read-out: Activity; summary of the method: as §4
SK-MEL-28 = assay: Growth inhibition of human SK-MEL-28 cells incubated for 48 hrs by sulforhodamine B assay; conditions: SK-MEL-28, 48 h; summary of the method: as §3
[14] = Growth inhibition of human BT549 cells incubated for 48 hrs by sulforhodamine B assay; conditions: BT-549, 48 h; summary of the method: as §3
[15] = Growth inhibition of human LOXIMVI cells assessed as cell growth at 10 uM incubated for 48 hrs by sulforhodamine B assay relative to control; conditions: LOX IMVI, read-out: Activity; summary of the method: as §1
SN12C = assay: Growth inhibition of human SN12C cells incubated for 48 hrs by sulforhodamine B assay; summary of the method: as §2
[16] = Growth inhibition of human SF268 cells assessed as cell growth at 10 uM incubated for 48 hrs by sulforhodamine B assay relative to control; conditions: SF-268, 48 h, read-out: Activity; summary of the method: as §4
[17] = Growth inhibition of human Hs 578T cells incubated for 48 hrs by sulforhodamine B assay
MDA-MB-231 = assay: Growth inhibition of human MDA-MB-231 cells incubated for 48 hrs by sulforhodamine B assay; conditions: MDA-MB-231, 48 h; summary of the method: as §3
[18] = read-out: pLC50 (the source's name) (converted)

In the case of `CC(C)[C@@]12C[C@@H](NC(=O)CO)[C@@](C)(O1)[C@@H]1CC[C@@H](C)[C@H]1[C@@H]2OC(=O)/C=C/c1ccccc1`, the growth at 10 µM [1] is reported as 91.7%, the GI50 (T47D) is reported as 19.1 µM and the CC50 (T47D; [18]) is reported as over 50.1 µM. For the same compound, the TGI (T47D; read-out: pTGI (converted)) was over 50.1 µM, the GI50 [2] was over 50.1 µM and the CC50 [2, 18] was over 50.1 µM. The TGI ([2]; read-out: pTGI (converted)) was over 50.1 µM, the growth at 10 µM (NCI-H322M) was 77.8% and the GI50 (MDA-MB-468) was 12.3 µM. For the same compound, the CC50 (MDA-MB-468; [18]) was over 50.1 µM, the TGI (MDA-MB-468; read-out: pTGI (converted)) was over 50.1 µM and the growth at 10 µM [3] was 110%. It also gave a growth at 10 µM [4] of 90.6%, a growth at 10 µM (M14) of 103% and a growth at 10 µM [5] of 96.4%. The growth at 10 µM [6] was 102%, the growth at 10 µM (786-0 [7]) was 73.1% and the growth at 10 µM [8] was 61.1%. It also gave a growth at 10 µM (SK-MEL-2) of 101%, a GI50 (SK-MEL-5) of 12.9 µM and an LC50 (SK-MEL-5) of over 50.1 µM. For the same compound, the TGI (SK-MEL-5; read-out: pTGI (converted)) was 42.7 µM, the growth at 10 µM (SR) was 79.1% and the GI50 (786-0 [9]) was 3.63 µM. For the same compound, the LC50 (786-0 [9]) was over 50.1 µM, the TGI (786-0 [9]; read-out: pTGI (converted)) was 24 µM and the GI50 (HT-29) was 16.6 µM. It also gave an LC50 (HT-29) of over 50.1 µM, a TGI (HT-29; read-out: pTGI (converted)) of over 50.1 µM and a growth at 10 µM [10] of 86.8%. It also gave a growth at 10 µM [11] of 104%, a GI50 [12] of 15.8 µM and an LC50 [12] of over 50.1 µM. For the same compound, the TGI ([12]; read-out: pTGI (converted)) was over 50.1 µM, the growth at 10 µM [13] was 85.8% and the GI50 (SK-MEL-28) was 20.9 µM. For the same compound, the LC50 (SK-MEL-28) was over 50.1 µM, the TGI (SK-MEL-28; read-out: pTGI (converted)) was over 50.1 µM and the GI50 [14] was 6.92 µM. For the same compound, the CC50 [14, 18] was over 50.1 µM, the TGI ([14]; read-out: pTGI (converted)) was 25.1 µM and the growth at 10 µM [15] was 102%. The GI50 (SN12C) was 10.7 µM, the CC50 (SN12C; [18]) was over 50.1 µM and the TGI (SN12C; read-out: pTGI (converted)) was over 50.1 µM. For the same compound, the growth at 10 µM [16] was 84.4%, the GI50 ([17]; read-out: GI50) was 0.832 µM and the GI50 ([17]; read-out: pGI50 (converted)) was 0.832 µM. It also gave a CC50 [17, 18] of over 50.1 µM, a TGI ([17]; read-out: pTGI (converted)) of 3.39 µM and a GI50 (MDA-MB-231) of 24.5 µM. For the same compound, the CC50 (MDA-MB-231; [18]) was over 50.1 µM and the TGI (MDA-MB-231; read-out: pTGI (converted)) was over 50.1 µM.

Reference: ChEMBL document CHEMBL3804761, “Synthesis of a stable and orally bioavailable englerin analogue” (Bioorg Med Chem Lett, 2016)
